These results are taken from ChEMBL document CHEMBL2407037, “Parvifloranines A and B, two 11-carbon alkaloids from Geijera parviflora” (J Nat Prod, 2013).

The structures appear in SMILES notation. Activity calls are given as the source filed them. The rule behind the calls is not given here.

In data set [1] the test system is Staphylococcus epidermidis. The data set is described as follows: Antibacterial activity against Staphylococcus epidermidis. The class given is functional, organism-based.
For a further data set, the system named is Pseudomonas aeruginosa. As to the kind of experiment: Antibacterial activity against Pseudomonas aeruginosa. The class given is functional, organism-based.
In data set [2] the test system is Staphylococcus aureus. The data set is described as follows: Antibacterial activity against methicillin-sensitive Staphylococcus aureus. The class given is functional, organism-based.
The subject of data set [3] is RAW264.7. As to the kind of experiment: Cytotoxicity against mouse RAW264.7 cells after 24 hrs by ATPLite assay. The class given is cell-based. The following applies: RAW264.7, 24 h. An outline of the steps: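 RAW 264.7 cells in colour-free DMEM with 10% FBS, 2 mM L-glutamine, 1 mM pyruvate, penicillin/streptomycin; 30 000 cells/well, compounds from DMSO stocks diluted 20-fold in medium, six concentrations; 24 h at 37 °C, 5% CO2. Cellular ATP read by ATPlite luminescence after lysis and 10 min dark adaptation. Chlorambucil as positive control; triplicate; EC50 from curve fit.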
In general terms: ATP-based viability assays read luminescence as a measure of living cells.

Data set [4] can be described thus: Solubility of the compound. The class given is physicochemical.
For another data set, the system named is Escherichia coli. As to the kind of experiment: Antibacterial activity against Escherichia coli. In kind it is functional, organism-based.
The subject of data set [5] is RAW264.7. As to the kind of experiment: Selectivity index, ratio of EC50 for mouse RAW264.7 cells to IC50 for mouse RAW264.7 cells assessed as LPS-induced NO production. In kind it is functional. A digest of the protocol:
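Index is cytotoxicity EC50 in RAW 264.7 cells (24 h ATPlite) divided by the IC50 for inhibition of LPS-induced nitrite production in the same cells (Griess readout).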

For data set [6], the system named is Staphylococcus aureus. As to the kind of experiment: Antibacterial activity against methicillin-resistant Staphylococcus aureus. In kind it is functional, organism-based.
Data set [7] relates to RAW264.7. The data set is described as follows: Inhibition of LPS-induced NO production in mouse RAW264.7 cells incubated 1 hr prior to LPS challenge measured after 20 hrs by Griess assay. In kind it is functional, cell-based. A digest of the protocol: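 RAW 264.7 cells seeded at 10^6 cells/mL and grown 20 h before compound (DMSO stock diluted 20-fold in medium). After 1 h pretreatment, LPS (10 μg/mL stock, 10 μL/well) added, then 20 h further incubation. Supernatant nitrite read by Griess reagent, 20 min at 23 °C, absorbance 550 nm, against 0–100 μM nitrite standards. Output expressed as % of solvent control; triplicate, mean and SD.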
Background: Nitrite, measured by Griess reagent, commonly stands in for NO production.

Data set [8] concerns RAW264.7. The data set is described as follows: Inhibition of LPS-induced TNF-alpha production in mouse RAW264.7 cells. The class given is functional, cell-based.
In another data set the test system is NIH3T3. As to the kind of experiment: Inhibition of A23187-induced prostaglandin E2 production in Swiss albino mouse 3T3 cells. The class given is functional, cell-based.

In general, EC50 refers to the concentration giving half of the maximal effect. A high value points to weaker potency. What is called solubility is the dissolved amount per volume that the medium holds. A low value points to a poorly soluble substance. A word on the IC50: it is the point on the concentration scale where inhibition reaches its midpoint. As to `C/C(=C\COc1ccc2ccc(=O)oc2c1)C1=C(CN2CCCC2C(=O)O)C(=O)C(C)(C)O1` (mixture of isomers), the result (in [1]; in the data set on Pseudomonas aeruginosa; in the data set on Staphylococcus aureus [2]; in the data set with Escherichia coli; in the data set on Staphylococcus aureus [6]) was inactive. The same compound yielded an EC50 in the data set on RAW264.7 [3] of 74.7 µM. In data set [4], this compound showed a solubility of 245 µg/mL. Besides, the “Selectivity Index” value in the data set with RAW264.7 [5] is on record as 3.2. The IC50 with RAW264.7 [7] is 23.4 µM. Moreover, the inhibition entry in the data set on RAW264.7 [8] and in the data set with NIH3T3 was “inactive” in each case.
